Screening data from PubChem.
Sampled rows, rich in hits. Any-hit rate of the full collection: about 2.1%.
CCR6 antag – CCR6 (human) receptor antagonism; P51684; CHO-K1 CCR6 PathHunter beta-arrestin, luminescence, CCL20-stimulated; inhibition, % at 20 µM; 0.49% of 340,000 active;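 active = compounds whose inhibition of the agonist-driven luminescence signal at 20 µM reaches about 50%, limit read from the data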;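 note: cells stimulated with CCL20 at 14 nM final; plate controls were DMSO with CCL20 for no effect and DMSO without agonist for full effect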
APJ agonist – APJ receptor agonism; P35414; 0.11% of 330,000 active; AID 2520; activation, % at 20 µM; CHO-K1 APJ PathHunter beta-arrestin, luminescence; 0% DMSO wells, 100% apelin;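 active = activation more than six SD over the plate average, tested at 20 µM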;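 note: 0% = DMSO alone and 100% = apelin-13 at 10 nM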
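Test system: CHO-K1 APJ beta-arrestin complementation cell line | Compound: Single test compound dose, 20 µM final, 1% DMSO | Incubation: Compound 90 min 25 °C, reagent 1 h | Measured by: beta-gal luminescence | Read-out basis: APJ–arrestin association signal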
CXCR6 block – blocks human CXCR6 beta-arrestin recruitment; 0.36% of 360,000 active; inhibition, % at 20 µM; AID 602244; O00574; CHO-K1 PathHunter CXCR6 beta-arrestin, luminescence; in the data active = inhibition above about 34%, passing the limit was not always enough;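 note: antagonist mode with CXCL16 agonist at 10 nM final; 0% = 10 nM CXCL16 with DMSO and 100% = unstimulated wells without agonist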
EBI2 block – blocks human EBI2 receptor beta-arrestin signaling; P32249; inhibition, % at 5 µM; 0.81% of 360,000 active; EBI2 beta-arrestin recruitment, luminescence, 7a,25-OHC stimulated; in the data active = inhibition above about 38%;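 note: enzyme fragment complementation signal reports receptor beta-arrestin coupling in cells; 0% = agonist plus DMSO wells and 100% = wells without agonist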
HTR2A ag – mouse HTR2A agonism via beta-arrestin recruitment | CHO-K1 mHTR2A beta-arrestin complementation, luminescence; percent of 30 µM serotonin response | AID 624169 | 0.66% of 360,000 active | P35363 | activation, % at 7.6 µM;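 active = activation above a run cutoff, the mean activation of all tested compounds plus 3 SD, cut at about 14% in these data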;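 note: 0% = plate median of compound wells and 100% = 30 µM serotonin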
Target sequence (P35363 whole entry, looked up): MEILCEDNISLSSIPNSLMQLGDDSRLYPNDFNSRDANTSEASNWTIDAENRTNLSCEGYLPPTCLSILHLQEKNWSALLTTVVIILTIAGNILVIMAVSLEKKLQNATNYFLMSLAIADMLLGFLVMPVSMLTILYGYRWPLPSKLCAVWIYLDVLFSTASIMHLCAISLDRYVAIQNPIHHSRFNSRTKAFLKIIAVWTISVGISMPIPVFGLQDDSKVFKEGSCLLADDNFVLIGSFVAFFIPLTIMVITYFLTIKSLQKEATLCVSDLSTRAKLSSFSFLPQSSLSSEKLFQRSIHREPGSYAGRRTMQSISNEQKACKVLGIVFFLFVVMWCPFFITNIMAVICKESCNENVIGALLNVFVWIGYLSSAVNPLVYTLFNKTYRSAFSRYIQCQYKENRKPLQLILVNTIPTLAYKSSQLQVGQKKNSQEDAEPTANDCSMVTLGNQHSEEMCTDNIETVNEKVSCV
APJ antagonist – blocks the human apelin receptor APJ; CHO-K1 APJ beta-arrestin complementation, luminescence; P35414; inhibition, % at 20 µM; 0.32% of 330,000 active;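 active = inhibition above about 40% at 20 µM, limit read from the data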;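 note: cells challenged with 10 nM apelin-13 agonist together with compound; plate controls were apelin-13 plus DMSO wells for no effect and DMSO wells lacking apelin-13 for full effect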
* marks the source's active call; other numbers are inactive results.

Results for N#C/C(=C/c1ccc(N2CCCCCC2)o1)c1ccc(Cl)cc1 ?
CCR6 antag: 42; APJ agonist: -1; CXCR6 block: 24; EBI2 block: 42*; HTR2A ag: 0; APJ antagonist: 31

What do the screens show for `O=C(O)c1cc(O)c2c(c1)[C@H]([C@H]1c3cc(C(=O)O)cc(O)c3C(=O)c3c(O[C@@H]4O[C@H](CO)[C@@H](O)[C@H](O)[C@H]4O)cccc31)c1cccc(OC3O[C@H](CO)[C@@H](O)[C@H](O)[C@H]3O)c1C2=O` (stereo partly drawn)?
CCR6 antag: 88*; APJ agonist: 12; CXCR6 block: 3; EBI2 block: -11; HTR2A ag: -5; APJ antagonist: 11

What do the screens show for `COc1cccc(C(=O)NOCc2ccccc2)c1OC`?
CCR6 antag: 8; APJ agonist: -7; CXCR6 block: -5; EBI2 block: -1; HTR2A ag: 2; APJ antagonist: 6

Results for CC[N+](CC)=N/N=C1\C=CC[N+]([O-])=C1 ?
CXCR6 block: -1; EBI2 block: 0; HTR2A ag: 4

Results for COc1ccc(S(=O)(=O)N2CCN(C(=O)CCC3CCCC3)CC2)cc1 ?
CCR6 antag: -2; APJ agonist: 8; CXCR6 block: 1; EBI2 block: 3; HTR2A ag: -2; APJ antagonist: 3

What do the screens show for `CCCCCCN1C=C/C(=C\C=C(C#N)C#N)c2ccccc21`?
CCR6 antag: 77*; APJ agonist: -7; CXCR6 block: 61*; EBI2 block: 38; HTR2A ag: 1; APJ antagonist: 65*

What do the screens show for `COc1ccc(C(=O)CC(=O)C(=O)Nc2ccc(Cl)cc2)cc1`?
CCR6 antag: 53*; CXCR6 block: 18; EBI2 block: -12; HTR2A ag: 1

Results for CN(CCOc1ccccc1)C(=O)c1cc(S(=O)(=O)N2CCOCC2)c(Cl)cc1Cl ?
CXCR6 block: -7; EBI2 block: 9; HTR2A ag: -10

What do the screens show for `O=C(NNc1c2ccccc2nc2ccccc12)c1cccc(O)c1`?
CCR6 antag: 60*; APJ agonist: -1; CXCR6 block: 24; EBI2 block: 1; HTR2A ag: -3; APJ antagonist: 27

What do the screens show for `COc1ccc(Oc2ccc(/C=C/C(=O)c3ccc(O)cc3)cc2[N+](=O)[O-])cc1`?
CCR6 antag: 43; APJ agonist: -4; CXCR6 block: 5; EBI2 block: 79*; HTR2A ag: -7; APJ antagonist: 18

How did Cc1ccc(C(=C2C3C=CC2C2C(=O)NC(=O)C32)c2ccc(C)cc2)cc1 (stereo not drawn) do in these assays?
CCR6 antag: 54*; APJ agonist: -2; CXCR6 block: -5; EBI2 block: 9; HTR2A ag: -5; APJ antagonist: 7

What do the screens show for `COC(=O)[C@@]12C[C@@H](CC(=O)N3CCCC3)C(=O)N(CCc3ccc(OC)c(OC)c3)C1=CCC(C)(C)C2`?
EBI2 block: 8; HTR2A ag: 5

Results for Oc1c(Br)cc(Br)c2cccnc12 ?
CCR6 antag: 56*; CXCR6 block: 31; EBI2 block: 14; HTR2A ag: -2

Results for Cc1cc(NC(=O)CSc2nc3sc(C)c(C)c3c(=O)n2C2CCCC2)no1 ?
CCR6 antag: -10; APJ agonist: 1; CXCR6 block: -1; EBI2 block: 1; HTR2A ag: 17*; APJ antagonist: 5

How did CCCCOc1ccc(C(=O)NCC(=O)N2CCN(C/C=C/c3ccccc3)CC2)cc1 do in these assays?
CXCR6 block: 1; EBI2 block: 34; HTR2A ag: 0

What do the screens show for `COc1ccc(OCC(=O)N/N=C/c2cccc3cccnc23)cc1`?
CCR6 antag: 8; APJ agonist: 2; CXCR6 block: 3; EBI2 block: 2; HTR2A ag: 1; APJ antagonist: -18

Results for CCOc1ccc(N2C(=O)C(C)CNC2=S)cc1 (stereo not drawn) ?
CCR6 antag: 4; CXCR6 block: -5; EBI2 block: -1; HTR2A ag: 5

Results for Cc1c(C(=O)O)sc2nc(-c3cccs3)cc(C(F)(F)F)c12 ?
CCR6 antag: -2; APJ agonist: 1; CXCR6 block: 1; EBI2 block: 6; HTR2A ag: 0; APJ antagonist: 16

How did COC(=O)/C=C1\OC(C2CC2)c2ccccc21 (stereo not drawn) do in these assays?
EBI2 block: -35; HTR2A ag: 2

Results for CCC(C)(C)C1CCc2[nH]nc(C(=O)NN)c2C1 (stereo not drawn) ?
CCR6 antag: -6; APJ agonist: 3; CXCR6 block: 0; EBI2 block: 2; HTR2A ag: -3; APJ antagonist: -10

What do the screens show for `Cc1csc(N=Nc2ccc(N(C)C)cc2)[n+]1[O-]`?
CXCR6 block: 47*; EBI2 block: 14; HTR2A ag: -10

Results for COc1ccccc1/C=C/c1ccc2cccc(O)c2n1 ?
CCR6 antag: 63*; APJ agonist: -8; CXCR6 block: 34; EBI2 block: 9; HTR2A ag: -9; APJ antagonist: 39

What do the screens show for `CCOC(=O)c1ccc(N2C(=O)C=CC2=O)cc1`?
CCR6 antag: 113*; APJ agonist: 0; CXCR6 block: 101*; EBI2 block: 4; HTR2A ag: 2; APJ antagonist: 14

What do the screens show for `C[C@@H]1CN([C@@H](C)CO)C(=O)c2cc(C#Cc3ccccc3)cnc2O[C@H]1CN(C)C(=O)c1ccccc1F`?
CXCR6 block: 3; EBI2 block: 1; HTR2A ag: -1

Results for O=C(N/N=C/c1cc(Br)cc(Br)c1O)c1ccncc1 ?
CCR6 antag: -9; APJ agonist: 1; APJ antagonist: -42

Results for CC(=O)NC(Cc1ccccc1)C(=O)NC1CCN(C(=O)c2ccc([N+](=O)[O-])cc2)CC1 (stereo not drawn) ?
CCR6 antag: 9; APJ agonist: 0; CXCR6 block: 2; EBI2 block: 7; HTR2A ag: 1; APJ antagonist: 6

How did COc1cccc(C(=O)N2CCC(CCC(=O)Nc3cccc(C)c3)CC2)c1 do in these assays?
CCR6 antag: 28; APJ agonist: -1; CXCR6 block: 16; EBI2 block: 12; HTR2A ag: -6; APJ antagonist: 10

How did N=C1/C(=C/c2cccn2CCOc2ccccc2)C(=O)N=C2SC=C(c3ccccc3)N12 do in these assays?
CCR6 antag: 42; APJ agonist: -2; CXCR6 block: 20; EBI2 block: 41*; HTR2A ag: -5; APJ antagonist: 9
